Data set [1] in a line: AUC in mouse at 3 mg/kg, iv. In kind it is ADME, organism-based. The note with it: in vivo.
Data set [2] in a line: Initial plasma concentration in mouse at 1 mg/kg, iv. Format: ADME, organism-based. In a few lines: (§1)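 Mouse pharmacokinetics after single intravenous CMPF dosing at 1 or 3 mg/kg. Plasma exposure was followed over time to derive AUC, C0, terminal half-life, clearance and volume of distribution.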
Data set [3] can be described thus: Clearance in mouse at 1 mg/kg, iv. The conditions noted are these: in vivo. Format: ADME, organism-based.
Data set [4] in a line: Volume of distribution in mouse at 1 mg/kg, iv. The conditions noted are these: in vivo. Format: ADME, organism-based. Summed up: as §1
For data set [5], the system named is Plasma. Nature of the data set: Drug metabolism in CD1 mouse plasma assessed as glucuronide conjugate formation at 6 mg/kg, ip dosed once daily for 3 days followed by dosing of 1:1 mixtures of 2-(2-Carboxyethyl)-4-methyl-5-(1-propyl-1-13C)furan-3-carboxylic Acid and test compound on day 4 and 5 measured 1 hr post dose on day 5 by HPLC-MS analysis. Format: ADME, organism-based. The note with it: in vivo. In a few lines:
(§2)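 CMPF given 6 mg/kg i.p. once daily for three days. On days four and five, 1:1 mixtures of stable-isotope-labelled and unlabelled CMPF were dosed. Mice were killed 1 h after the day-five dose. Plasma, adipose, muscle and liver were collected and analysed by HPLC-MS (MS/MS for product ions). Metabolites were identified by their distinctive isotope patterns from the labelled/unlabelled mixture.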

Data set [6] in a line: Suppression of KCl-stimulated insulin secretion in mouse pancreatic islet at 200 uM incubated for 24 hrs followed by KCl stimulation for 20 mins by HTRF assay. In kind it is ADME, cell-based. In a few lines:
(§3)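 Mouse islets treated with compounds at 200 µM. Insulin secretion was then measured under low- and high-glucose GSIS conditions and under KCl stimulation, and intracellular insulin content was measured. Mean of n = 4-5 experiments with SEM.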

Data set [7] can be described thus: Drug metabolism in CD1 mouse adipose assessed as glycerol conjugate formation at 6 mg/kg, ip dosed once daily for 3 days followed by dosing of 1:1 mixtures of 2-(2-Carboxyethyl)-4-methyl-5-(1-propyl-1-13C)furan-3-carboxylic Acid and test compound on day 4 and 5 measured 1 hr post dose on day 5 by HPLC-MS analysis. Format: ADME, organism-based, Adipose tissue. The conditions noted are these: in vivo. In a few lines:
(§4)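 Mice received CMPF 6 mg/kg intraperitoneally for three days, then 1:1 labeled/unlabeled CMPF mixtures on days four and five. On day five they were euthanized 1 h post-dose, and plasma, adipose, muscle and liver were collected. Samples were analysed by HPLC-MS, with MS/MS of product ions. Metabolites were identified by the distinctive isotope patterns from the 1:1 label mixture.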

The test system of data set [8] is Plasma. Nature of the data set: Drug metabolism in CD1 mouse plasma assessed as monoacylglycerol conjugate formation at 6 mg/kg, ip dosed once daily for 3 days followed by dosing of 1:1 mixtures of 2-(2-Carboxyethyl)-4-methyl-5-(1-propyl-1-13C)furan-3-carboxylic Acid and test compound on day 4 and 5 measured 1 hr post dose on day 5 by HPLC-MS analysis. Format: ADME, organism-based. The note with it: in vivo. Summed up: as §2

Data set [9] is described as follows: Drug metabolism in CD1 mouse adipose assessed as monoacylglycerol conjugate formation at 6 mg/kg, ip dosed once daily for 3 days followed by dosing of 1:1 mixtures of 2-(2-Carboxyethyl)-4-methyl-5-(1-propyl-1-13C)furan-3-carboxylic Acid and test compound on day 4 and 5 measured 1 hr post dose on day 5 by HPLC-MS analysis. Format: ADME, organism-based, Adipose tissue. The note with it: in vivo. In a few lines: as §4

A short description of data set [10]: Drug metabolism in CD1 mouse muscle assessed as diacylglycerol conjugate formation at 6 mg/kg, ip dosed once daily for 3 days followed by dosing of 1:1 mixtures of 2-(2-Carboxyethyl)-4-methyl-5-(1-propyl-1-13C)furan-3-carboxylic Acid and test compound on day 4 and 5 measured 1 hr post dose on day 5 by HPLC-MS analysis. The note with it: in vivo. Format: ADME, organism-based, Muscle tissue. In a few lines: as §4

Data set [11] deals with Plasma. Nature of the data set: Drug metabolism in CD1 mouse plasma assessed as oxidative metabolites formation at 6 mg/kg, ip dosed once daily for 3 days followed by dosing of 1:1 mixtures of 2-(2-Carboxyethyl)-4-methyl-5-(1-propyl-1-13C)furan-3-carboxylic Acid and test compound on day 4 and 5 measured 1 hr post dose on day 5 by HPLC-MS analysis. In kind it is ADME, organism-based. The note with it: in vivo. In a few lines: as §2

Data set [12] in a line: Drug metabolism in CD1 mouse muscle assessed as oxidative metabolites formation at 6 mg/kg, ip dosed once daily for 3 days followed by dosing of 1:1 mixtures of 2-(2-Carboxyethyl)-4-methyl-5-(1-propyl-1-13C)furan-3-carboxylic Acid and test compound on day 4 and 5 measured 1 hr post dose on day 5 by HPLC-MS analysis. In kind it is ADME, organism-based, Muscle tissue. The conditions noted are these: in vivo. Summed up:
as §2

Data set [13] is described as follows: Drug metabolism in CD1 mouse adipose assessed as oxidative metabolites formation at 6 mg/kg, ip dosed once daily for 3 days followed by dosing of 1:1 mixtures of 2-(2-Carboxyethyl)-4-methyl-5-(1-propyl-1-13C)furan-3-carboxylic Acid and test compound on day 4 and 5 measured 1 hr post dose on day 5 by HPLC-MS analysis. In kind it is ADME, organism-based, Adipose tissue. The note with it: in vivo. In a few lines: as §4

A short description of data set [14]: Drug metabolism in CD1 mouse muscle assessed as glycerol conjugate formation at 6 mg/kg, ip dosed once daily for 3 days followed by dosing of 1:1 mixtures of 2-(2-(Carboxy-13C)ethyl)-4-methyl-5-propylfuran-3-carboxylic-2-13C Acid and test compound on day 4 and 5 measured 1 hr post dose on day 5 by HPLC-MS analysis. In kind it is ADME, organism-based, Muscle tissue. The note with it: in vivo. In a few lines: as §4

The nature of data set [15]: Drug metabolism in CD1 mouse adipose assessed as monoacylglycerol conjugate formation at 6 mg/kg, ip dosed once daily for 3 days followed by dosing of 1:1 mixtures of 2-(2-(Carboxy-13C)ethyl)-4-methyl-5-propylfuran-3-carboxylic-2-13C Acid and test compound on day 4 and 5 measured 1 hr post dose on day 5 by HPLC-MS analysis. In kind it is ADME, organism-based, Adipose tissue. The conditions noted are these: in vivo. Summed up:
as §4

Data set [16] can be described thus: Drug metabolism in CD1 mouse muscle assessed as diacylglycerol conjugate formation at 6 mg/kg, ip dosed once daily for 3 days followed by dosing of 1:1 mixtures of 2-(2-(Carboxy-13C)ethyl)-4-methyl-5-propylfuran-3-carboxylic-2-13C Acid and test compound on day 4 and 5 measured 1 hr post dose on day 5 by HPLC-MS analysis. In kind it is ADME, organism-based, Muscle tissue. The conditions noted are these: in vivo. Summed up:
as §4

Data set [17] can be described thus: Drug metabolism in CD1 mouse muscle assessed as glycerol conjugate formation at 6 mg/kg, ip dosed once daily for 3 days followed by dosing of 1:1 mixtures of 2-(2-Carboxyethyl)-4-methyl-5-propyl-(3-13C-furan)-3-13Ccarboxylateand test compound on day 4 and 5 measured 1 hr post dose on day 5 by HPLC-MS analysis. Format: ADME, organism-based, Muscle tissue. The conditions noted are these: in vivo. Summed up:
as §4

The subject of data set [18] is Plasma. Put plainly: Drug metabolism in CD1 mouse plasma assessed as diacylglycerol conjugate formation at 6 mg/kg, ip dosed once daily for 3 days followed by dosing of 1:1 mixtures of 2-(2-Carboxyethyl)-4-methyl-5-propyl-(3-13C-furan)-3-13Ccarboxylateand test compound on day 4 and 5 measured 1 hr post dose on day 5 by HPLC-MS analysis. Format: ADME, organism-based. The note with it: in vivo. In a few lines:
as §2

Data set [19] can be described thus: Drug metabolism in CD1 mouse adipose assessed as diacylglycerol conjugate formation at 6 mg/kg, ip dosed once daily for 3 days followed by dosing of 1:1 mixtures of 2-(2-Carboxyethyl)-4-methyl-5-propyl-(3-13C-furan)-3-13Ccarboxylateand test compound on day 4 and 5 measured 1 hr post dose on day 5 by HPLC-MS analysis. In kind it is ADME, organism-based, Adipose tissue. The conditions noted are these: in vivo. In a few lines:
as §4

The nature of data set [20]: Drug metabolism in CD1 mouse adipose assessed as oxidative metabolites formation at 6 mg/kg, ip dosed once daily for 3 days followed by dosing of 1:1 mixtures of 2-(2-Carboxyethyl)-4-methyl-5-propyl-(3-13C-furan)-3-13Ccarboxylateand test compound on day 4 and 5 measured 1 hr post dose on day 5 by HPLC-MS analysis. In kind it is ADME, organism-based, Adipose tissue. The conditions noted are these: in vivo. Summed up:
as §4

A short description of data set [21]: Effect on insulin content in KCl-stimulated mouse pancreatic islet at 200 uM incubated for 24 hrs followed by KCl stimulation for 20 mins by HTRF assay. Format: ADME, cell-based. In a few lines: as §3
Background: TR-FRET usually uses a lanthanide donor and a delayed reading to cut background.

Each structure is given as a SMILES string.

One may read the AUC as concentration integrated over time. A low value points to low exposure. A word on the clearance: it is a measure of how efficiently the substance is removed, as volume per time. What is called Vd is a proportionality between amount in the body and measured concentration, not a real space. With `CCCc1oc(CCC(=O)O)c(C(=O)O)c1C`, in data set [1], the AUC was found to be 210 µM·h. Moreover, the C0 in [2] amounted to 53.3 µM. This compound showed a clearance in data set [3] of 0.66 mL/min/kg. For the same compound, in data set [4], the Vd was found to be 0.2 L/kg. The Drug metabolism result is “Metabolite_Detected” in data set [5]; “Metabolite_Notdetected” in data set [7]; “Metabolite_Notdetected” in [8]; “Metabolite_Notdetected” in data set [9]; “Metabolite_Notdetected” in [10]; “Metabolite_Notdetected” in [11]. Further, the Drug metabolism entry in data set [12], in data set [13], in data set [14], in [15], in [16] and in [17] was “Metabolite_Notdetected” each time. Besides, the Drug metabolism result in [18], in data set [19] and in [20] was “Metabolite_Notdetected” throughout. The results for the Activity entry in data set [6] and in data set [21] were “Toxic” and “Non-Toxic”, respectively.

The values are drawn from ChEMBL document CHEMBL4004837, “Synthesis and Characterization of Urofuranoic Acids: In Vivo Metabolism of 2-(2-Carboxyethyl)-4-methyl-5-propylfuran-3-carboxylic Acid (CMPF) and Effects on in Vitro Insulin Secretion” (J Med Chem, 2017).
